From ChEMBL document CHEMBL1128248, “C-9 and N-substituted analogs of cis-(3aR)-(-)-2,3,3a,4,5,9b-hexahydro-3- propyl-1H-benz[e]indole-9-carboxamide: 5-HT1A receptor agonists with various degrees of metabolic stability” (J Med Chem, 1995)
Calls of active or inactive are those of the source. The calls are words filed in the database; no cut-off is given here.

Key:
Rattus norvegicus [1] = species: Rattus norvegicus; assay: (§1) In vitro metabolic stability of the test compound was evaluated after incubation in the presence of freshly isolated rat hepatocytes; assay type: functional, Hepatocyte; design: reference not given here
Outline: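 Rat hepatocytes were isolated by modified collagenase perfusion and incubated as suspensions (5 million cells/mL) with each compound at three concentrations. Parent loss was followed by HPLC. Initial rates gave apparent Vmax and Km by direct linear plot, with CLint = Vmax/Km. Stability is expressed relative to a reference compound incubated at the same time.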

Rattus norvegicus [2] = assay: (§2) 5-HTP accumulation in limbic system was determined in vivo; assay type: functional
Outline: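 Male Sprague–Dawley rats (200–300 g) pretreated with reserpine 5 mg/kg sc 18 h beforehand; test drug given sc in neck, 5 mL/kg, neutral pH. 5-HTP in limbic system measured by HPLC with electrochemical detection.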

Rattus norvegicus [3] = assay: In vivo effects on DA (dopamine) synthesis in corps striatum was reported after subcutaneous administration to reserpinized rats; inactive at a dose of 50; assay type: functional, organism-based
Outline: (§3)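 Male Sprague–Dawley rats (200–300 g) given reserpine 5 mg/kg sc 18 h before; compounds sc in neck region, 5 mL/kg. DOPA accumulation in striatum or cortex measured by HPLC with electrochemical detection.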

[4] = target: T1, 5-hydroxytryptamine receptor 1A (Rattus norvegicus, UniProt P19327); assay: In vitro displacement of radioactively labeled ligand [3H]8-OH-DPAT from 5-hydroxytryptamine 1A receptor site in CHO cells; assay type: cell-based
T1 sequence (P19327 whole entry): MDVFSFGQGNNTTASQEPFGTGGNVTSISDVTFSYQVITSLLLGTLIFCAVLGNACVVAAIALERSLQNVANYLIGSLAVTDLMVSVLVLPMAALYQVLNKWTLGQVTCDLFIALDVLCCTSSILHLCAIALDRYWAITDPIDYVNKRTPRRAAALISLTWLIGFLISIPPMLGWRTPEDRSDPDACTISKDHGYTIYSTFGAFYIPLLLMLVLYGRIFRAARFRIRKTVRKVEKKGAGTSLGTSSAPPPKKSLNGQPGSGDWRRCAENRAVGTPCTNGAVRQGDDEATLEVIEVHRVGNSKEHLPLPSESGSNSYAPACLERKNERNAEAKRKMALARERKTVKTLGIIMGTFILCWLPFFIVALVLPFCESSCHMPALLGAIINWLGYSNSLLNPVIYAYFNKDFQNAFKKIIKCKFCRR

Rattus norvegicus [5] = assay: postsynaptic effects was assessed by the increase in the locomotor activity (reversal of reserpine induced hypokinesia) during a 30 min period after subcutaneous administration using photocell motility meters at dose of 12.5 (uM /kg); assay type: functional
Outline: (§4)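 Male Sprague–Dawley rats got reserpine 5 mg/kg sc in the neck 18 h before testing. Compound was given sc in the neck (5 mL/kg), and rats were placed singly in photocell motility meters. Accumulated counts were recorded over 30 min, mean ± SEM, n = 4, with Student's t test against reserpinized controls. Testing ran 9 a.m.–1 p.m.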

Rattus norvegicus [6] = assay: in vivo effects on DA (dopamine) synthesis in cortex was reported after subcutaneous administration to reserpinized rats; inactive at a dose of 50; assay type: functional, organism-based; outline: as §3
D(2) dopamine receptor = D(2) dopamine receptor (Rattus norvegicus, UniProt P61169); assay: Displacement of [3H]U-86170 from Dopamine receptor D2
Sequence of D(2) dopamine receptor (P61169 whole entry): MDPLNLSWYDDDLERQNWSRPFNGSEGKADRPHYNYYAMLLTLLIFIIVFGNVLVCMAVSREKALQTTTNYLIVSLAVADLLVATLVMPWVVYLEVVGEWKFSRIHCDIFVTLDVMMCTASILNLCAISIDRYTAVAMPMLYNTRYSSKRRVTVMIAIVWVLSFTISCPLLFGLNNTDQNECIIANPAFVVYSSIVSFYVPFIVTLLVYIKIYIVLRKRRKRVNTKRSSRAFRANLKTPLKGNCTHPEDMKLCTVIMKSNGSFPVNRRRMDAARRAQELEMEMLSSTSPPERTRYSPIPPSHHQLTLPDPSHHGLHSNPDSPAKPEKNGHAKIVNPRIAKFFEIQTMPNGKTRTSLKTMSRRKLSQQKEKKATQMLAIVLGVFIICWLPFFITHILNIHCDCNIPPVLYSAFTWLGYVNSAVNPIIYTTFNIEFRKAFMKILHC
Outline: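 Competition binding at cloned D2 receptors expressed in CHO-K1 cells, using the agonist [3H]U86170 (62 Ci/mmol, 2 nM) against 11 dilutions of test compound. IC50 was fitted to a one-site model by nonlinear least squares. Ki was obtained with the Cheng–Prusoff equation.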

Rattus norvegicus [7] = assay: postsynaptic effects was assessed by the increase in the locomotor activity (reversal of reserpine induced hypokinesia) during a 30 min period after subcutaneous administration using photocell motility meters at the dose of 0.8(micr oM/kg); assay type: ADME, organism-based; conditions: in vivo, sc, 0.5 h
Outline: (§5)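 Reserpine 5 mg/kg sc was given 18 h before testing to male Sprague–Dawley rats. Test drug was given sc in the neck, and rats were placed singly in photocell motility meters. Accumulated counts were recorded over 30 min (mean, n = 4), with gross behaviour observed throughout. Student's t test was applied.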

Rattus norvegicus [8] = assay: as §2; assay type: functional; remark: listed apart in the source
Outline: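 Male Sprague–Dawley rats (200–300 g), pretreated with reserpine 5 mg/kg sc 18 h before. Test drug given sc. 5-HTP measured in limbic brain tissue by HPLC with electrochemical detection. Dose–response curves were built from four to six dose levels (n = 4) for each substance and brain area. ED50 reported in μmol/kg sc.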

Rattus norvegicus [9] = assay: In vivo effects on DA (dopamine) synthesis in corps striatum was reported after subcutaneous administration to reserpinized rats; inactive at a dose of 2.1; assay type: functional, organism-based
Rattus norvegicus [10] = assay: in vivo effects on DA (dopamine) synthesis in cortex was reported after subcutaneous administration to reserpinized rats; inactive at a dose of 2.1; assay type: functional, organism-based
Rattus norvegicus [11] = species: Rattus norvegicus; assay: as §1; assay type: ADME, Hepatocyte
Outline: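 Rat hepatocytes were prepared by a modified collagenase perfusion method. Each compound was incubated at three concentrations in suspension at 5 million cells/mL. Initial rates were analysed by direct linear plot to give apparent Vmax and Km, and CLint = Vmax/Km. Rates were measured by HPLC and expressed relative to a reference compound incubated at the same time.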

Rattus norvegicus [12] = assay: In vivo effects on DA (dopamine) synthesis in corps striatum was reported after subcutaneous administration to reserpinized rats; inactive at a dose of 12.5; assay type: functional, organism-based; outline: as §3
Rattus norvegicus [13] = assay: in vivo effects on DA (dopamine) synthesis in cortex was reported after subcutaneous administration to reserpinized rats; inactive at a dose of 12.5; assay type: functional, organism-based; outline: as §3
Rattus norvegicus [14] = assay: uM/kg); assay type: ADME, organism-based; conditions: in vivo; outline: as §4
Rattus norvegicus [15] = assay: in vivo effects on DA (dopamine) synthesis in cortex was reported after subcutaneous administration to reserpinized rats; assay type: functional, organism-based
Rattus norvegicus [16] = assay: postsynaptic effects was assessed by the increase in the locomotor activity (reversal of reserpine induced hypokinesia) during a 30 min period after subcutaneous administration using photocell motility meters at the dose of 0.2 (mic roM/kg); assay type: functional; outline: as §5
Rattus norvegicus [17] = assay: In vivo effects on DA (dopamine) synthesis in corps striatum was reported after subcutaneous administration to reserpinized rats; I = inactive at highest dose 45 umol/kg; assay type: functional, organism-based
Rattus norvegicus [18] = assay: postsynaptic effects was assessed by the increase in the locomotor activity (reversal of reserpine induced hypokinesia) during a 30 min period after subcutaneous administration using photocell motility meters at the dose of 3.1(micr oM/kg); assay type: ADME, organism-based; conditions: in vivo, sc, 0.5 h; outline: as §5
Rattus norvegicus [19] = assay: in vivo effects on DA (dopamine) synthesis in cortex was reported after subcutaneous administration to reserpinized rats; inactive at a dose of 3.1; assay type: functional, organism-based
Rattus norvegicus [20] = assay: In vivo effects on DA (dopamine) synthesis in corps striatum was reported after subcutaneous administration to reserpinized rats; inactive at a dose of 3.1; assay type: functional, organism-based
Rattus norvegicus [21] = assay: postsynaptic effect was assessed by the increase in the locomotor activity (reversal of reserpine induced hypokinesia) during a 30 min period after subcutaneous administration using photocell motility meters at the dose of 3.1 uM/kg; assay type: ADME, organism-based; conditions: in vivo, sc, 0.5 h; outline: as §5
Rattus norvegicus [22] = assay: postsynaptic effects was assessed by the increase in the locomotor activity (reversal of reserpine induced hypokinesia) during a 30 min period after subcutaneous administration using photocell motility meters at the dose of 50(micro M/kg); assay type: ADME, organism-based; conditions: in vivo, sc, 0.5 h; outline: as §5

SMILES | Metabolic stability (Rattus norvegicus [1]) | Ki [4] | Ki (D(2) dopamine receptor) | other results
CCCN1CC[C@H]2c3c(cccc3C(N)=O)CC[C@H]21 | 1 | 1.9 nM | > 1630 nM | ED50 (Rattus norvegicus [2]): 0.28 µmol/kg; ED50 (Rattus norvegicus [3]): inactive; Locomotor activity (Rattus norvegicus [5]): 249; ED50 (Rattus norvegicus [6]): inactive
CCCN1CC[C@H]2c3c(cccc3C(C)=O)CC[C@H]21 | 0.13 | 0.4 nM | 91 nM | Locomotor activity (Rattus norvegicus [7]): 115; ED50 (Rattus norvegicus [8]): 0.0125 µmol/kg; ED50 (Rattus norvegicus [9]): inactive; ED50 (Rattus norvegicus [10]): inactive
CC(C)=CCN1CC[C@H]2c3c(Br)cccc3CC[C@H]21 | – | 266 nM | 18 nM | Metabolic stability (Rattus norvegicus [11]): 0.21
COCCN1CC[C@H]2c3c(Br)cccc3CC[C@H]21 | – | 97 nM | 252 nM | –
Brc1cccc2c1[C@@H]1CCN(CC3CC3)[C@@H]1CC2 | – | 4.7 nM | 119 nM | –
C#CCN1CC[C@H]2c3c(cccc3C(N)=O)CC[C@H]21 | 0.37 | 48 nM | > 1000 nM | –
C=CCN1CC[C@H]2c3c(cccc3C(N)=O)CC[C@H]21 | 1 | 1.5 nM | > 1000 nM | ED50 (Rattus norvegicus [2]): 0.04 µmol/kg; ED50 (Rattus norvegicus [12]): inactive; ED50 (Rattus norvegicus [13]): inactive; Locomotor activity (Rattus norvegicus [14]): 215
CCCCN1CC[C@H]2c3c(cccc3C(N)=O)CC[C@H]21 | 0.3 | 83 nM | > 1000 nM | –
CCCN(CCC)C1CCc2cccc(O)c2C1 (centres undefined) [8-OH-DPAT] | – | – | 86 nM | ED50 (Rattus norvegicus [15]): inactive; ED50 (Rattus norvegicus [2]): 0.052 µmol/kg; Metabolic stability (Rattus norvegicus [11]): 0.16; Locomotor activity (Rattus norvegicus [16]): 66; ED50 (Rattus norvegicus [17]): inactive
C=CCCN1CC[C@H]2c3c(Br)cccc3CC[C@H]21 | – | 34 nM | 55 nM | –
CCN1CC[C@H]2c3c(Br)cccc3CC[C@H]21 | – | 11 nM | 34 nM | –
CCCC(=O)c1cccc2c1[C@@H]1CCN(CCC)[C@@H]1CC2 | 0.05 | 0.7 nM | 22 nM | Locomotor activity (Rattus norvegicus [18]): 631; ED50 (Rattus norvegicus [8]): 0.26 µmol/kg; ED50 (Rattus norvegicus [19]): inactive; ED50 (Rattus norvegicus [20]): inactive
NC(=O)c1cccc2c1[C@@H]1CCN(CCCF)[C@@H]1CC2 | 0.68 | 3.9 nM | > 1000 nM | –
CCCN1CC[C@H]2c3c(cccc3C(=O)C(C)C)CC[C@H]21 | 0.8 | 1.2 nM | 62 nM | ED50 (Rattus norvegicus [8]): 0.025 µmol/kg; Locomotor activity (Rattus norvegicus [21]): 450; ED50 (Rattus norvegicus [19]): inactive; ED50 (Rattus norvegicus [20]): inactive
CN1CC[C@H]2c3c(cccc3C(N)=O)CC[C@H]21 | 4.9 | – | > 1000 nM | ED50 (Rattus norvegicus [2]): 17.6 µmol/kg; ED50 (Rattus norvegicus [3]): inactive; Locomotor activity (Rattus norvegicus [22]): 23; ED50 (Rattus norvegicus [6]): inactive
CCCCN1CC[C@H]2c3c(Br)cccc3CC[C@H]21 | – | 45 nM | 75 nM | –
